Data as given in the RNAGym collection of RNA variant scans (doi:10.1126/science.aae0568).
Variants at the floor of the assay were thinned out.

B1: tRNA (parent)
chain: GUUCCGUUGGCGUAAUGGUAACGCGUCUCCCUCCUAAGGAGAAGACUGCGGGUUCGAGUCCCGUACGGAACG

Variants of: B1
Test: yeast fitness relative to wild type (ratio to wild type); higher = fitter; tRNA-Arg(CCU), competitive growth, 37 C, YPD
Method in brief: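 Variants of the tRNA-Arg(CCU) gene were chemically synthesised with a 3% per-site mutation rate across 69 sites and placed at the native genomic locus in Saccharomyces cerevisiae. Six parallel replicates of the pooled strains were competed in YPD at 37°C for 24 hours, and gene amplicons from the start and end populations were read by 100-nucleotide paired-end sequencing. Darwinian fitness relative to wild type was derived from changes in genotype frequencies. Genotypes required ≥ 100 starting reads, and estimates < 0.5 were set to 0.5.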
In the case of C4G U16G G48A A57G A69U, the yeast fitness is reported as ≤ 0.5.
With C4G C5U U16A C34A C66A the yeast fitness was ≤ 0.5.
With C4G U8C C34G U47A C49A A65G the yeast fitness was ≤ 0.5.
With C4G U8A A14C G48A G63C the yeast fitness was ≤ 0.5.
With C4G G25A C49U G50U G63C the yeast fitness was ≤ 0.5.
Work on C4G A45U G48C yielded a yeast fitness of 0.501.
With C4G C5U C27G C34A the yeast fitness was ≤ 0.5.
For C4G C11U U19A U32A A37U, the yeast fitness was ≤ 0.5.
In the case of C4G U7A U19C A20C C24U U53C, the yeast fitness is reported as ≤ 0.5.
Work on C4G C29A A57C yielded a yeast fitness of 0.717.
In the case of C4G G9C G41A U53C C55U U59A A70U, the yeast fitness is reported as ≤ 0.5.
In the case of C4G C5U U47A C55U A57C, the yeast fitness is reported as ≤ 0.5.
In the case of C4G C29G A57C, the yeast fitness is reported as 0.612.
For C4G C49A, the yeast fitness was 0.541.
C4G C49U gave a yeast fitness of 0.933.
C4G C49G gave a yeast fitness of 0.682.
For C4G C5G C34G A57G A65G C66U, the yeast fitness was ≤ 0.5.
With C4G C11A C29U C33U U54C the yeast fitness was ≤ 0.5.
In the case of C4G G6C G39C, the yeast fitness is reported as 0.578.
C4G U8G G9A C11U showed a yeast fitness of 0.562.
With C4G U8G G9A C11U C49A the yeast fitness was ≤ 0.5.
With C4G A21U C49G C66G G68C the yeast fitness was 0.673.
For C4G G12U A14C U16C C49U A65G, the yeast fitness was ≤ 0.5.
With C4G G9A G12C C29A G50C the yeast fitness was ≤ 0.5.
In the case of C4G U13C C49U C60G A65U, the yeast fitness is reported as ≤ 0.5.
In the case of C4G C55U C66G, the yeast fitness is reported as ≤ 0.5.
With C4G G68A the yeast fitness was 0.904.
In the case of C4G C29G A36C A37U G38A A40C A45G G51A, the yeast fitness is reported as ≤ 0.5.
For C4G G10A U13A U26G C27G C29U C33U U53C C61U, the yeast fitness was ≤ 0.5.
In the case of C4G C24A A42G, the yeast fitness is reported as ≤ 0.5.
In the case of C4G G17C C33A G56C A70C, the yeast fitness is reported as 0.542.
C4G C29G showed a yeast fitness of 0.69.
In the case of C4G C29U, the yeast fitness is reported as 0.751.
In the case of C4G C5G G39A C49A, the yeast fitness is reported as ≤ 0.5.
In the case of C4G C34G A40G G68A, the yeast fitness is reported as ≤ 0.5.
For C4G C11U A36G G63A, the yeast fitness was ≤ 0.5.
With C4G U13A C33G A36G the yeast fitness was ≤ 0.5.
For C4G C5G C11A A69C A70C, the yeast fitness was ≤ 0.5.
With C4G C30A G52C C66U the yeast fitness was ≤ 0.5.
In the case of C4G C30A A42C, the yeast fitness is reported as ≤ 0.5.
For C4G C24A C34A U35G C49A C62G, the yeast fitness was ≤ 0.5.
In the case of C4G U8A G12A C34A G50C, the yeast fitness is reported as ≤ 0.5.
For C4G A42U G50C C62A G67U, the yeast fitness was ≤ 0.5.
In the case of C4G G41A A45U, the yeast fitness is reported as 0.537.
For C4G U7G A69U, the yeast fitness was ≤ 0.5.
With C4G A21G C34U G44C C55G the yeast fitness was ≤ 0.5.
For C4G U7C A20G C27A U59G, the yeast fitness was ≤ 0.5.
For C4G U8A G12A G58A, the yeast fitness was ≤ 0.5.
C4G C30A gave a yeast fitness of 0.679.
With C4G C30U the yeast fitness was 0.852.
In the case of C4G U8G A42C C55U, the yeast fitness is reported as ≤ 0.5.
With C4G G23C C66A the yeast fitness was ≤ 0.5.
With C4G C29A G50A the yeast fitness was ≤ 0.5.
For C4G U16A A36C U54G C60U A70G, the yeast fitness was ≤ 0.5.
With C4G U16G C30U C34A U53G A70C the yeast fitness was ≤ 0.5.
For C4G C5G C30U C31U A45U, the yeast fitness was ≤ 0.5.
With C4G A21U U28A C30G the yeast fitness was ≤ 0.5.
With C4G C22G G52C G68C the yeast fitness was 0.575.
With C4G A40G A42U the yeast fitness was ≤ 0.5.
With C4G C34G A43U A70C the yeast fitness was ≤ 0.5.
In the case of C4G A45U G48C C49G, the yeast fitness is reported as ≤ 0.5.
Work on C4G G9A G39A yielded a yeast fitness of 0.576.
With C4G C27U G41C the yeast fitness was ≤ 0.5.
For C4G C11G C34U G38A G44C, the yeast fitness was ≤ 0.5.
In the case of C4G G12U A14C C49U A65G, the yeast fitness is reported as 0.513.
With C4G U13A C30G the yeast fitness was ≤ 0.5.
In the case of C4G U19C C62U G63A, the yeast fitness is reported as 0.545.
C4G U7A G9A C11U C30G gave a yeast fitness of 0.545.
With C4G U13G C66U the yeast fitness was 0.564.
In the case of C4G G17C C33G U59C, the yeast fitness is reported as ≤ 0.5.
For C4G C30U A42U G50C G63C, the yeast fitness was ≤ 0.5.
With C4G A40C G68C the yeast fitness was ≤ 0.5.
With C4G U16A A43C the yeast fitness was ≤ 0.5.
C4G C11A U35A C49U U59G G67U showed a yeast fitness of 0.554.
For C4G U16A U35A C61G, the yeast fitness was 0.882.
With C4G G18C A45G C62A A69C the yeast fitness was ≤ 0.5.
In the case of C4G C5U C55U, the yeast fitness is reported as 0.544.
With C4G G17A A57U U59C the yeast fitness was ≤ 0.5.
Variant C4G C27G has a yeast fitness of 0.816.
With C4G C5A C27A C34A A42U the yeast fitness was ≤ 0.5.
In the case of C4G U13A G63A, the yeast fitness is reported as ≤ 0.5.
For C4G C11G C49U C60U, the yeast fitness was ≤ 0.5.
With C4G C30G C33A C61G the yeast fitness was ≤ 0.5.
C4G C29G A37U C49A G58C showed a yeast fitness of 0.502.
